The values below come from ChEMBL document CHEMBL5346942, “Identification and analysis of small molecule inhibitors of FosB from Staphylococcus aureus” (RSC Med Chem, 2023).

≈ marks a conversion by molar mass, not a printed value.

One data set concerns HepG2. Nature of the data set: Cytotoxicity against human HepG2 cells assessed as reduction in cell viability at 64 ug/ml incubated for 24 hrs by resazurin dye based fluorescence analysis. The conditions noted are these: hepg2, 24 h, dose 64 µg/ml. The data set is classed as toxicity. A digest of the protocol:
(§1)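 HEK-293 or HepG2 cells grown in DMEM with 10% FBS and 1% penicillin/streptomycin at 37 °C, 5% CO2. Positive control was 1% Triton X-100. Viability read by resazurin (2 mM stock) added for 24 h, measuring resorufin fluorescence.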
Background: The colour change of resazurin is a common sign of viable cells or microbes.

Another data set relates to HEK293. Put plainly: Cytotoxicity against HEK293 cells assessed as reduction in cell viability at 64 ug/ml incubated for 24 hrs by resazurin dye based fluorescence analysis. The data set is classed as toxicity. The conditions noted are these: human, hek293, 24 h, dose 64 µg/ml. A digest of the protocol: as §1
The target of data set [1] is T1, Metallothiol transferase FosB (Staphylococcus aureus, UniProt Q5HDM4). Nature of the data set: Inhibition of Staphylococcus aureus FosB using L-cysteine as substrate assessed as inhibition constant for initial binding event by absorbance based DTNB assay.
T1 sequence (Q5HDM4 whole entry): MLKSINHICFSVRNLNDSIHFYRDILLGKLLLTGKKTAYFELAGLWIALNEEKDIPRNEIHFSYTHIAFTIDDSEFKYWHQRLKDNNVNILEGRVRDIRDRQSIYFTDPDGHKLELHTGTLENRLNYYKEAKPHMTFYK
Data set [2] has as its system Staphylococcus aureus. Nature of the data set: Antibacterial activity against Staphylococcus aureus JE2 harboring […] assessed as reduction in bacterial growth incubated overnight in presence of fosfomycin by double dilution method. Type of data set: functional. Summed up:
(§2)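 S. aureus JE2 grown overnight at 37 °C on Mueller–Hinton agar; colonies suspended in MH broth to OD600 ~0.5, diluted 1:1000 and added to serial twofold dilutions of compound (water stocks 10 mg/mL). Incubated overnight at 37 °C; MIC read visually as the well with no growth. Sterile and growth control wells included. For combinations, fosfomycin diluted along one plate axis and inhibitor along the other, before the inoculum was added.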

Data set [3] concerns Staphylococcus aureus. Put plainly: Antibacterial activity against Staphylococcus aureus JE2 harboring […] assessed as fosfomycin MIC at 128 ug/ml incubated overnight by double dilution method. The data set is classed as functional. The conditions noted are these: dose 128 µg/ml. A digest of the protocol: as §2
Data set [4] relates to Staphylococcus aureus. Put plainly: Antibacterial activity against Staphylococcus aureus JE2 harboring […] assessed as reduction in bacterial growth incubated overnight by double dilution method. The data set is classed as functional. Summed up: as §2
Data set [5] concerns the target T1, Metallothiol transferase FosB. Put plainly: Competitive inhibition of Staphylococcus aureus FosB using L-cysteine as substrate assessed as inhibition constant for initial binding event by absorbance based DTNB assay.
The subject of data set [6] is Staphylococcus aureus. Put plainly: Antibacterial activity against Staphylococcus aureus harboring FosB. The data set is classed as functional. A digest of the protocol:
as §2

For data set [7], the system named is Staphylococcus aureus. Put plainly: Antibacterial activity against Staphylococcus aureus lacking FosB. Type of data set: functional.
Data set [8] deals with T1, Metallothiol transferase FosB. Nature of the data set: Parabolic competitive inhibition of Staphylococcus aureus FosB using L-cysteine as substrate assessed as inhibition constant for second binding event by absorbance based DTNB assay. A digest of the protocol: (§3)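 FosB from S. aureus, steady-state Michaelis–Menten kinetics with L-cysteine as the thiol co-substrate (instead of BSH) and varied fosfomycin. Rates read by absorbance-based DTNB assay at several fixed inhibitor concentrations. Initial velocities globally fit to a parabolic competitive model (two inhibitor molecules bind). Ki1 is the first binding event, Ki2 the second.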

For data set [9] the target is unchanged. Put plainly: Parabolic competitive inhibition of Staphylococcus aureus FosB using L-cysteine as substrate assessed as inhibition constant for initial binding event by absorbance based DTNB assay. A digest of the protocol:
as §3

`O=C(O)CCP(=O)(O)O`: the Activity entry in the data set on HepG2 and in the data set on HEK293 was “Non-Toxic” in each case.
In the case of `O=P(O)(O)CCP(=O)(O)O`, the Activity result with HepG2 and in the data set on HEK293 was “Non-Toxic” throughout.
Usually Ki stands for a dissociation constant, usually derived from enzyme kinetics or from competition with a known ligand. Usually MIC stands for the lowest concentration found to suppress growth. For `CC(C)[C@H](O)P(=O)(O)O`, in data set [1], the Ki was found to be 3.58 mM. In addition, the Activity result in the data set on HepG2 and in the data set with HEK293 was “Non-Toxic” each time. Further, the MIC is above 128 µg/mL in the data set with Staphylococcus aureus [2], 8 µg/mL in the data set on Staphylococcus aureus [3] and above 128 µg/mL in the data set on Staphylococcus aureus [4].
With `C[C@H](CO)P(=O)(O)O`, the inhibition constant (Ki) in [1] is 5.29 mM. In addition, the Activity result with HepG2 and with HEK293 was “Non-Toxic” throughout. Besides, the MIC in the data set on Staphylococcus aureus [2] is above 128 µg/mL; with Staphylococcus aureus [3] it was 8 µg/mL; in the data set on Staphylococcus aureus [4] it was above 128 µg/mL.
For `CC[C@@H](O)P(=O)(O)O`, the Ki in [1] was 1.57 mM. Further, the Activity entry in the data set with HepG2 and in the data set with HEK293 was “Non-Toxic” each time. The MIC with Staphylococcus aureus [2] is above 128 µg/mL; in the data set with Staphylococcus aureus [3], 8 µg/mL.
As for `C[C@@H](C(=O)O)P(=O)(O)O`, the Activity result in the data set on HepG2 and in the data set on HEK293 was “Non-Toxic” throughout. Moreover, the Ki in data set [5] is 0.43 mM. The minimum inhibitory concentration (MIC) in the data set with Staphylococcus aureus [2] is above 128 µg/mL; in the data set with Staphylococcus aureus [3], 8 µg/mL; with Staphylococcus aureus [4], above 128 µg/mL.
`C[C@@H]1O[C@@H]1P(=O)(O)O` [FOSFOMYCIN]: the MIC against Staphylococcus aureus [6] was 64 µg/mL (≈ 464 µM); with Staphylococcus aureus [7], 0.5 µg/mL (≈ 3.62 µM); in the data set on Staphylococcus aureus [4] it was above 128 µg/mL. For the same compound, the Activity result with HepG2 and with HEK293 was “Non-Toxic” throughout.
With `O=C(O)CP(=O)(O)O` [FOSFONET], the Activity result in the data set with HepG2 and with HEK293 was “Non-Toxic” each time. Also, the Ki in data set [8] came to 0.21 mM; in data set [9], 0.9 mM. The MIC with Staphylococcus aureus [2] was above 128 µg/mL; with Staphylococcus aureus [3] it was 8 µg/mL; with Staphylococcus aureus [4] it was above 128 µg/mL.
For `CC(C(=O)O)C(=O)O` [METHYLMALONIC ACID], the Activity result in the data set with HepG2 and in the data set on HEK293 was “Non-Toxic” each time.
